From ChEMBL document CHEMBL1128665, “Design, synthesis, and structure-activity relationship of novel dinucleotide analogs as agents against herpes and human immunodeficiency viruses” (J Med Chem, 1995)
Values after ≈ are worked out from the molar mass of the structure shown.

What was measured:
HeLa [1] = assay: Concentration required to cause microscopically visible change or disruption in about 50% of Hela cell sheet.; type: functional, cell-based; settings: Homo sapiens
How it was run: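 Uninfected HeLa cell sheets were exposed to a range of compound concentrations and checked microscopically for morphological change. The value is the concentration causing visible change or disruption in about 50% of the cell sheet.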

HeLa [2] = assay: Inhibition of cytopathogenicity of Varicella-Zoster virus(VZV)(YS) in Hela cell culture.; type: functional, cell-based; settings: Homo sapiens
HeLa [3] = assay: Inhibition of cytopathogenicity of herpes simplex type 2 virus([…] in Hela cell culture; type: functional, cell-based; settings: Homo sapiens
HeLa [4] = assay: Inhibition of cytopathogenicity of herpes simplex type 1 virus (HSV-1)(KOS) in Hela cell culture.; type: functional, cell-based; settings: Homo sapiens
[5] = Solubility was determined with phosphate buffer (0.10M, 5 mL).; type: physicochemical; settings: read-out: Solubility in water
How it was run: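 Solid compound (70 mg) was agitated in 0.10 M phosphate buffer (5.0 mL) for 20 h. Undissolved solid was filtered off on sintered glass, and the dissolved concentration was determined by UV absorbance.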

MT4 [6] = assay: Concentration required to reduce the number of viable uninfected cells by 50%; type: functional, cell-based; settings: Homo sapiens
How it was run: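 Uninfected MT4 cells were used for the toxicity arm of the anti-HIV-1 cell-protection assay. The value is the concentration reducing the number of viable uninfected cells by 50%. […]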

MT4 [7] = assay: Inhibitory Effect against HIV-1 (IIIB) in MT4 cells; settings: Homo sapiens
HeLa [8] = assay: Inhibition of cytopathogenicity of Varicella-Zoster virus(VZV)(YS) in Hela cell culture; Not active up to 128 ug/mL.; type: functional, cell-based, Homo sapiens
MT4 [9] = assay: Inhibitory Effect against HIV-1 (IIIB) in MT4 cells; Not active up to 128 ug/mL.; settings: Homo sapiens
HeLa [10] = assay: Inhibition of cytopathogenicity of herpes simplex type 2 virus([…] in Hela cell culture; Not active up to 128 ug/mL.; type: functional, cell-based, Homo sapiens

Row | Structure (SMILES) | IC50 (HeLa [1]; read-out: IC50) [µg/mL] | IC50 (HeLa [3]) [µg/mL] | IC50 (HeLa [4]; read-out: IC50) [µg/mL] | solubility [5] [µg/mL] | IC50 (MT4 [6]) [µg/mL] | IC50 (MT4 [7]) [µg/mL] | further results
1 | CCOP(=O)(O)CCOCn1cnc2c(N)ncnc21.N | 176 | 13.8 | 11.3 |  |  |  | IC50 (HeLa [2]): 25 µg/mL
2 | Nc1ncnc2c1ncn2COCCP(=O)(O)O | 215 (≈ 787 µM) | 5.86 (≈ 21.5 µM) | 3.98 (≈ 14.6 µM) | 13600 (≈ 49900 µM) |  |  | IC50 (HeLa [2]): 16 µg/mL (≈ 58.6 µM)
3 | COC(=O)[C@@H](C)NP(=O)(C[C@H]1O[C@@H](n2cc(C)c(=O)[nH]c2=O)C[C@@H]1F)O[C@H]1C[C@H](n2cc(C)c(=O)[nH]c2=O)O[C@@H]1CO (some centres undefined) |  |  |  | 8920 (≈ 14400 µM) | 462 (≈ 748 µM) | 0.5 (≈ 0.81 µM) | 
4 | COC(=O)[C@@H](C)NP(=O)(C[C@H]1O[C@@H](n2cc(C)c(=O)[nH]c2=O)C[C@@H]1N=[N+]=[N-])O[C@H]1C[C@H](n2cc(C)c(=O)[nH]c2=O)O[C@@H]1CO (some centres undefined) |  |  |  | 9200 (≈ 14400 µM) | 458 (≈ 714 µM) | 0.76 (≈ 1.19 µM) | 
5 | COC(=O)[C@H](C)NP(=O)(C[C@H]1O[C@@H](n2cc(C)c(=O)[nH]c2=O)C[C@@H]1F)O[C@H]1C[C@H](n2cc(C)c(=O)[nH]c2=O)O[C@@H]1CO (some centres undefined) |  |  |  | 8790 (≈ 14200 µM) | 180 (≈ 292 µM) | 0.34 (≈ 0.551 µM) | 
6 | COC(=O)[C@H](C)NP(=O)(C[C@H]1O[C@@H](n2cc(C)c(=O)[nH]c2=O)C[C@@H]1N=[N+]=[N-])O[C@H]1C[C@H](n2cc(C)c(=O)[nH]c2=O)O[C@@H]1CO (some centres undefined) |  |  |  | 9130 (≈ 14300 µM) | 200 (≈ 312 µM) | 0.61 (≈ 0.952 µM) | 
7 | Cc1cn([C@H]2C[C@H](N=[N+]=[N-])[C@@H](CP(=O)(O)O[C@H]3C[C@H](n4cc(C)c(=O)[nH]c4=O)O[C@@H]3CO)O2)c(=O)[nH]c1=O |  |  |  | 3240 (≈ 5830 µM) | 99.5 (≈ 179 µM) | 1.92 (≈ 3.46 µM) | 
8 | Cc1cn([C@H]2C[C@H](OP(=O)(O)C[C@H]3O[C@@H](n4cc(C)c(=O)[nH]c4=O)C[C@@H]3F)[C@@H](CO)O2)c(=O)[nH]c1=O |  |  |  | 3980 (≈ 7480 µM) | 79 (≈ 148 µM) | 3.04 (≈ 5.71 µM) | 
9 | COC(=O)C(C)NP(=O)(CCOCn1cnc2c(N)ncnc21)O[C@H]1[C@H](O)[C@H](n2cnc3c(N)ncnc32)O[C@@H]1CO (some centres undefined) | 215 (≈ 355 µM) | 0.88 (≈ 1.45 µM) | 0.38 (≈ 0.625 µM) | 8250 (≈ 13600 µM) |  |  | IC50 (HeLa [2]): 4.82 µg/mL (≈ 7.93 µM)
10 | Nc1ncnc2c1ncn2COCCP(=O)(O)O[C@H]1[C@H](O)[C@H](n2cnc3c(N)ncnc32)O[C@@H]1CO |  | 16.3 (≈ 31.2 µM) | 8.97 (≈ 17.2 µM) | 2460 (≈ 4710 µM) |  |  | IC50 (HeLa [1]): 346 µg/mL (≈ 662 µM); IC50 (HeLa [8]): Not Active
11 | Cc1cn([C@H]2C[C@H](N=[N+]=[N-])[C@@H](CP(=O)(O)O)O2)c(=O)[nH]c1=O |  |  |  | 11200 (≈ 33700 µM) | 115 (≈ 346 µM) | 7.68 (≈ 23.2 µM) | 
12 | Cc1cn([C@H]2C[C@H](F)[C@@H](CP(=O)(O)O)O2)c(=O)[nH]c1=O |  |  |  | 12300 (≈ 39800 µM) | 98.7 (≈ 320 µM) | 11.8 (≈ 38.3 µM) | 
13 | Cc1cn([C@H]2C=C[C@@H](CP(=O)(O)O)O2)c(=O)[nH]c1=O |  |  |  |  | 196 (≈ 679 µM) |  | IC50 (MT4 [9]): Not Active
14 | Cc1cn([C@H]2C[C@H](C#N)[C@@H](CP(=O)(O)O)O2)c(=O)[nH]c1=O |  |  |  |  | 69.9 (≈ 222 µM) |  | IC50 (MT4 [9]): Not Active
15 | Cc1cn([C@H]2CC[C@@H](CP(=O)(O)O)O2)c(=O)[nH]c1=O |  |  |  |  | 128 (≈ 443 µM) | 23.5 (≈ 81 µM) | 
16 | Cc1cn([C@H]2C[C@H](N=[N+]=[N-])[C@@H](CP(=O)(O)O)O2)c(N)nc1=O |  |  |  |  | 58.6 (≈ 178 µM) |  | IC50 (MT4 [9]): Not Active
17 | Nc1ncnc2c1ncn2COCCP(=O)(O)O.Nc1ncnc2c1ncn2[C@@H]1O[C@H](CO)[C@@H](O)[C@@H]1O | 168 | 1.25 | 0.67 |  |  |  | IC50 (HeLa [2]): 2.86 µg/mL
18 | Nc1ncnc2c1ncn2COCCO | 266 (≈ 1270 µM) | 8.26 (≈ 39.5 µM) | 4.43 (≈ 21.2 µM) | 1950 (≈ 9320 µM) |  |  | IC50 (HeLa [2]): 6.5 µg/mL (≈ 31.1 µM)
19 | Nc1ncnc2c1ncn2COCCO.Nc1ncnc2c1ncn2COCCP(=O)(O)O | 235 | 0.38 | 0.15 |  |  |  | IC50 (HeLa [2]): 0.18 µg/mL
20 | Nc1nc2c(ncn2COCCO)c(=O)[nH]1 [ACYCLOVIR] | 250 (≈ 1110 µM) | 0.23 (≈ 1.02 µM) | 0.1 (≈ 0.444 µM) |  |  |  | 
21 | Nc1ncnc2c1ncn2[C@@H]1O[C@H](CO)[C@@H](O)[C@H]1O [ADENOSINE] |  |  |  | 400 (≈ 1500 µM) |  |  | IC50 (HeLa [1]): 98.8 µg/mL (≈ 370 µM); IC50 (HeLa [8]): Not Active; IC50 (HeLa [10]): Not Active; IC50 (HeLa [4]): 10.8 µg/mL (≈ 40.4 µM)
22 | Cc1cn([C@H]2C[C@H](N=[N+]=[N-])[C@@H](CO)O2)c(=O)[nH]c1=O [ZIDOVUDINE] |  |  |  |  | 57.3 (≈ 214 µM) | 0.02 (≈ 0.0748 µM) | 
